Activity calls are given as the source filed them. The calls are words filed in the database; no cut-off is given here.
Columns and labels:
Hepatitis C virus [1] = assay: Antiviral activity against HCV pseudoparticle harboring HCV envelope protein E1 and E2 assessed as inhibition of pseudoparticle entry into human Huh7 cells at 1 uM measured after 3 days by Bright-Glo luciferase reporter gene assay relative to control; type: functional, Hepacivirus hominis; conditions: Huh-7, 72 h
Procedure, shortened: (§1)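 HCV pseudoparticle entry screen with each compound at 1 µM and 5 µM in 1% DMSO. DMSO-only wells set maximum entry (negative control); echinocystic acid served as the entry-blocking positive control.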

Hepatitis C virus [2] = assay: Antiviral activity against HCV pseudoparticle harboring HCV envelope protein E1 and E2 assessed as inhibition of pseudoparticle entry into human Huh7 cells at 5 uM measured after 3 days by Bright-Glo luciferase reporter gene assay relative to control; type: functional, Hepacivirus hominis; conditions: Huh-7, 72 h; procedure, shortened: as §1
[3] = system: Influenza A virus (A/WSN/1933(H1N1)); assay: Antiviral activity against Influenza A virus (A/WSN/1933(H1N1)) infected in MDCK cells assessed as reduction in virus-induced cytopathic effect at 50 uM after 40 hrs by CellTiter-Glo assay; type: functional, cell-based
Procedure, shortened: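 Single-concentration screen: overnight-seeded MDCK cells were infected (MOI 0.1) in DMEM/1% FBS with […] TPCK-trypsin, compound at 1% final DMSO. CellTiter-Glo read-out after 40 h. Oseltamivir positive control; triplicate experiments, standard deviations shown.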

MDCK = assay: Cytotoxicity against MDCK cells at 50 uM after 40 hrs by CellTiter-Glo assay; type: cell-based, Canis lupus familiaris; conditions: dog
Procedure, shortened: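 Uninfected MDCK cells grown overnight, then cultured 40 h in 1% FBS medium with test compound (50 μM in screen). Viability read by CellTiter-Glo luminescence. DMSO as negative control. Triplicate experiments, standard deviations shown.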

Hepatitis C virus [4] = assay: Antiviral activity against HCV pseudoparticle harboring HCV envelope protein E1 and E2 assessed as inhibition of pseudoparticle entry into human Huh7 cells measured after 3 days by Bright-Glo luciferase reporter gene assay; type: functional; conditions: Hepacivirus hominis
[5] = Antiviral activity against Influenza A virus (A/WSN/1933(H1N1)) infected in MDCK cells assessed as reduction in virus-induced cytopathic effect after 40 hrs by CellTiter-Glo assay; type: functional, cell-based
Procedure, shortened: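 MDCK cells were seeded and incubated overnight, then infected (MOI 0.1) in DMEM with 1% FBS, […] TPCK-trypsin and compound dose series at 1% final DMSO. Cell viability was read by CellTiter-Glo luminescence after 40 h. IC50 is the concentration giving 50% inhibition of viral replication; oseltamivir was the positive control.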

[6] = system: Influenza A virus (A/WSN/1933(H1N1)); assay: Antiviral activity against Influenza A virus (A/WSN/1933(H1N1)) infected in MDCK cells assessed as reduction in virus-induced cytopathic effect at 50 uM by microscopic method; type: functional, cell-based
Procedure, shortened: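 CPE in compound-treated infected MDCK wells was inspected directly by light microscopy, with DMSO-treated infected wells as comparator.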

Row | Compound | inhibition at 1 µM (Hepatitis C virus [1]) | inhibition at 5 µM (Hepatitis C virus [2]) | Activity [3] | Activity (MDCK) | inhibition (Hepatitis C virus [4]) | IC50 [5] | Activity [6]
1 | C=C[C@@H]1C2=CCOC(=O)C2=CO[C@H]1O[C@@H]1O[C@H](CO)[C@@H](O)[C@H](O)[C@H]1O [GENTIOPICROSIDE] | 0.6% | 2.1% | – | – | – | – | –
2 | C=C[C@@H]1C2=CCOC(=O)C2=CO[C@H]1O[C@@H]1O[C@H](CNC(C)=O)[C@@H](O)[C@H](O)[C@H]1O | 0.2% | 11.2% | – | – | – | – | –
3 | C=C[C@@H]1C2=CCOC(=O)C2=CO[C@H]1O[C@@H]1O[C@H](CF)[C@@H](OC(C)=O)[C@H](OC(C)=O)[C@H]1OC(C)=O | 1.1% | 7.8% | – | – | – | – | –
4 | C=C[C@@H]1C2=CCOC(=O)C2=CO[C@H]1O[C@@H]1O[C@H](CO)[C@H](N=[N+]=[N-])[C@H](O)[C@H]1O | 11.7% | 23.3% | Active | Non-Toxic | – | – | –
5 | C=C[C@@H]1C2=CCOC(=O)C2=CO[C@H]1O[C@@H]1O[C@H](CNC(C)=O)[C@@H](OC(C)=O)[C@H](OC(C)=O)[C@H]1OC(C)=O | 9.1% | 8.8% | – | – | – | – | –
6 | C=C[C@@H]1C2=CCOC(=O)C2=CO[C@H]1O[C@@H]1O[C@H](COC(=O)c2ccccc2)[C@@H](F)[C@H](OC(=O)c2ccccc2)[C@H]1OC(=O)c1ccccc1 | – | – | Active | Non-Toxic | – | – | –
7 | C=C[C@@H]1C2=CCOC(=O)C2=CO[C@H]1O[C@@H]1O[C@H](CF)[C@@H](O)[C@H](O)[C@H]1O | 0.3% | 1% | – | – | – | – | –
8 | C=C[C@@H]1C2=CCOC(=O)C2=CO[C@H]1O[C@@H]1O[C@H](COC(=O)c2ccccc2)[C@@H](O)[C@H](OC(=O)c2ccccc2)[C@H]1OC(=O)c1ccccc1 | 0.7% | 8.1% | – | – | – | – | –
9 | C=C[C@@H]1C2=CCOC(=O)C2=CO[C@H]1O[C@@H]1O[C@H](COC(=O)c2ccccc2)[C@H](F)[C@H](OC(=O)c2ccccc2)[C@H]1OC(=O)c1ccccc1 | 0.1% | 0.2% | – | – | – | – | –
10 | C=C[C@@H]1C2=CCOC(=O)C2=CO[C@H]1O[C@@H]1O[C@H](CSC)[C@@H](OC(C)=O)[C@H](OC(C)=O)[C@H]1OC(C)=O | – | – | Active | Non-Toxic | – | – | –
11 | C=C[C@@H]1C2=CCOC(=O)C2=CO[C@H]1O[C@@H]1O[C@H](CO)[C@@H](F)[C@H](O)[C@H]1O | 0.9% | 45.9% | – | – | Dose-dependent effect | – | –
12 | C=C[C@@H]1C2=CCOC(=O)C2=CO[C@H]1O[C@@H]1O[C@H](CSC)[C@@H](O)[C@H](O)[C@H]1O | 14.9% | 21% | Active | Non-Toxic | – | – | –
13 | C=C[C@@H]1C2=CCOC(=O)C2=CO[C@H]1O[C@@H]1OC(COC(=O)c2ccccc2)=C[C@H](OC(=O)c2ccccc2)[C@H]1OC(=O)c1ccccc1 | 0.5% | 40.3% | Active | Non-Toxic | Dose-dependent effect | 44 µM | –
14 | CCOC(=O)C1=C[C@@H](OC(CC)CC)[C@H](NC(C)=O)[C@@H](N)C1 [OSELTAMIVIR] | – | – | – | – | – | 33.6 µM | –
15 | CC1(C)CC[C@]2(C(=O)O)[C@H](O)C[C@]3(C)C(=CC[C@@H]4[C@@]5(C)CC[C@H](O)C(C)(C)[C@@H]5CC[C@]43C)[C@@H]2C1 | 30.7% | 69.6% | – | – | – | – | –
16 | C=C[C@@H]1C2=CCOC(=O)C2=CO[C@H]1O[C@@H]1O[C@H](CSC(C)=O)[C@@H](OC(C)=O)[C@H](OC(C)=O)[C@H]1OC(C)=O | 30.4% | 21.7% | Active | Non-Toxic | – | – | –
17 | C=C[C@@H]1C2=CCOC(=O)C2=CO[C@H]1O[C@@H]1O[C@H](COC(=O)c2ccccc2)[C@@H](N=[N+]=[N-])[C@H](OC(=O)c2ccccc2)[C@H]1OC(=O)c1ccccc1 | 0.1% | 4.7% | – | – | – | – | –
18 | C=C[C@@H]1C2=CCOC(=O)C2=CO[C@H]1O[C@@H]1O[C@H](CS)[C@@H](O)[C@H](O)[C@H]1O | 0.2% | 0.1% | Active | Non-Toxic | – | – | –
19 | C=C[C@@H]1C2=CCOC(=O)C2=CO[C@H]1O[C@@H]1O[C@H](COC(=O)c2ccccc2)[C@@H](SC(C)=O)[C@H](OC(=O)c2ccccc2)[C@H]1OC(=O)c1ccccc1 | 0.2% | 45.1% | – | – | Dose-dependent effect | – | –
20 | C=C[C@@H]1C2=CCOC(=O)C2=CO[C@H]1O[C@@H]1O[C@H](COC(=O)c2ccccc2)[C@@H](OS(C)(=O)=O)[C@H](OC(=O)c2ccccc2)[C@H]1OC(=O)c1ccccc1 | 38.2% | 40.4% | Active | Non-Toxic | Dose-dependent effect | 39.5 µM | Active
21 | C=C[C@@H]1C2=CCOC(=O)C2=CO[C@H]1O[C@@H]1O[C@H](COC(=O)c2ccccc2)[C@H](SC(C)=O)[C@H](OC(=O)c2ccccc2)[C@H]1OC(=O)c1ccccc1 | 9.5% | 26.6% | – | – | – | – | –
22 | C=C[C@@H]1C2=CCOC(=O)C2=CO[C@H]1O[C@@H]1O[C@H](COC(c2ccccc2)(c2ccccc2)c2ccccc2)[C@@H](O)[C@H](O)[C@H]1O | – | – | – | Toxic | – | – | –
23 | C=C[C@@H]1C2=CCOC(=O)C2=CO[C@H]1O[C@@H]1O[C@H](COC(=O)c2ccccc2)[C@H](N=[N+]=[N-])[C@H](OC(=O)c2ccccc2)[C@H]1OC(=O)c1ccccc1 | 0.2% | 17.9% | – | – | – | – | –
24 | C=C[C@@H]1C2=CCOC(=O)C2=CO[C@H]1O[C@@H]1O[C@H](CO)[C@@H](N=[N+]=[N-])[C@H](O)[C@H]1O | 0.2% | 0.4% | Active | Non-Toxic | – | – | –
25 | C=C[C@@H]1C2=CCOC(=O)C2=CO[C@H]1O[C@@H]1O[C@H](CO)[C@H](F)[C@H](O)[C@H]1O | 0.7% | 13.3% | Active | Non-Toxic | – | 45.2 µM | –
26 | C=C[C@@H]1C2=CCOC(=O)C2=CO[C@H]1O[C@@H]1O[C@H](CO)[C@H](S)[C@H](O)[C@H]1OC(=O)c1ccccc1 | 0.3% | 4.5% | – | – | – | – | –
27 | C=C[C@@H]1C2=CCOC(=O)C2=CO[C@H]1O[C@@H]1O[C@H](CO)[C@@H](S)[C@H](O)[C@H]1O | 5.6% | 18.6% | – | – | – | – | –

Source: ChEMBL document CHEMBL4014281, “Design, synthesis and biological evaluation of gentiopicroside derivatives as potential antiviral inhibitors” (Eur J Med Chem, 2017)
